In ChEMBL document CHEMBL1781970, “Synthesis and antiproliferative evaluation of 23-hydroxybetulinic acid derivatives” (Eur J Med Chem, 2011):

How the values were obtained:
Assay type in all cases: functional, cell-based
MCF7 = assay: Antiproliferative activity against human MCF7 cells after 72 hrs by MTT assay; conditions: MCF7, 72 h
Procedure, shortened: (§1)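 Cells grown in RPMI 1640 with 10% FBS and 1% penicillin-streptomycin at 37 °C, 5% CO2, then seeded overnight in 96-well plates. Test compounds were dissolved in DMSO (doxorubicin control in PBS) and given at various concentrations for 72 h at 37 °C. MTT (5 mg/mL in PBS) was added for 4 h and OD read at 570 nm. IC50 was taken from dose-response curves; mean ± SD, ≥3 independent experiments.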

A-375 = assay: Antiproliferative activity against human A375 cells after 72 hrs by MTT assay; conditions: A-375, 72 h; procedure, shortened: as §1
HepG2 = assay: Antiproliferative activity against human HepG2 cells after 72 hrs by MTT assay; conditions: HepG2, 72 h; procedure, shortened: as §1
HeLa = assay: Antiproliferative activity against human HeLa cells after 72 hrs by MTT assay; procedure, shortened: as §1
B16 = assay: Antiproliferative activity against mouse B16 cells after 72 hrs by MTT assay; conditions: B16, 72 h; procedure, shortened: as §1

| SMILES | IC50 (MCF7) [µM] | IC50 (A-375) [µM] | IC50 (HepG2) [µM] | IC50 (HeLa) [µM] | IC50 (B16) [µM] |
| --- | --- | --- | --- | --- | --- |
| C=C(C)[C@@H]1CC[C@]2(C(=O)N[C@@H](CCSC)C(=O)N[C@@H](CCSC)C(=O)O)CC[C@]3(C)[C@H](CC[C@@H]4[C@@]5(C)CC[C@H](O)[C@@](C)(CO)[C@@H]5CC[C@]43C)[C@@H]12 | 84.7 | 89.3 | > 100 | > 100 | 65.1 |
| C=C(C)[C@@H]1CC[C@]2(C(=O)N3CCC[C@H]3C(=O)N[C@@H](CCSC)C(=O)O)CC[C@]3(C)[C@H](CC[C@@H]4[C@@]5(C)CC[C@H](O)[C@@](C)(CO)[C@@H]5CC[C@]43C)[C@@H]12 | 41.3 | 66.5 | 91.7 | 81.1 | 76.5 |
| C=C(C)[C@@H]1CC[C@]2(C(=O)NCC(=O)N3CCC[C@H]3C(=O)OC)CC[C@]3(C)[C@H](CC[C@@H]4[C@@]5(C)CC[C@H](O)[C@@](C)(CO)[C@@H]5CC[C@]43C)[C@@H]12 | 7.58 | 3.34 | 9.33 | 4.84 | 8.23 |
| C=C(C)[C@@H]1CC[C@]2(C(=O)OCCN3CCOCC3)CC[C@]3(C)[C@H](CC[C@@H]4[C@@]5(C)CC[C@H](O)[C@@](C)(CO)[C@@H]5CC[C@]43C)[C@@H]12 | 34.3 | 34.2 | 59.2 | > 100 | 45.9 |
| C=C(C)[C@@H]1CC[C@]2(C(=O)NCCN)CC[C@]3(C)[C@H](CC[C@@H]4[C@@]5(C)CC[C@H](OC(C)=O)[C@@](C)(COC(C)=O)[C@@H]5CC[C@]43C)[C@@H]12 | 3.93 | 9.99 | 7.99 | 7.39 | 4.61 |
| C=C(C)[C@@H]1CC[C@]2(C(=O)NCC(=O)N[C@@H](C)C(=O)O)CC[C@]3(C)[C@H](CC[C@@H]4[C@@]5(C)CC[C@H](O)[C@@](C)(CO)[C@@H]5CC[C@]43C)[C@@H]12 | 17.2 | 18.4 | 32.4 | 22.1 | 22.2 |
| C=C(C)[C@@H]1CC[C@]2(C(=O)N3CCNCC3)CC[C@]3(C)[C@H](CC[C@@H]4[C@@]5(C)CC[C@H](O)[C@@](C)(CO)[C@@H]5CC[C@]43C)[C@@H]12 | 2.27 | 2.3 | 8.85 | 7.12 | 4.39 |
| C=C(C)[C@@H]1CC[C@]2(C(=O)N3CCCCC3)CC[C@]3(C)[C@H](CC[C@@H]4[C@@]5(C)CC[C@H](O)[C@@](C)(CO)[C@@H]5CC[C@]43C)[C@@H]12 | 16.6 | 17.9 | 68.6 | 66.5 | 43.7 |
| C=C(C)[C@@H]1CC[C@]2(C(=O)N3CCOCC3)CC[C@]3(C)[C@H](CC[C@@H]4[C@@]5(C)CC[C@H](O)[C@@](C)(CO)[C@@H]5CC[C@]43C)[C@@H]12 | 19.8 | 25.1 | 42 | 34.3 | 42.7 |
| C=C(CO)[C@@H]1CC[C@]2(C(=O)OCC3CCCO3)CC[C@]3(C)[C@H](CC[C@@H]4[C@@]5(C)CC[C@H](O)[C@@](C)(CO)[C@@H]5CC[C@]43C)[C@@H]12 (stereo not given in full) | 76.3 | 70.4 | 81.2 | 79.4 | 64.3 |
| C=C(C)[C@@H]1CC[C@]2(C(=O)N3CCOCC3)CC[C@]3(C)[C@H](CC[C@@H]4[C@@]5(C)CC[C@H](OC(C)=O)[C@@](C)(COC(C)=O)[C@@H]5CC[C@]43C)[C@@H]12 | 26.4 | 4.33 | 9.74 | 7.47 | 18.5 |
| C=C(C)[C@@H]1CC[C@]2(C(=O)N3CCC[C@H]3C(=O)OC)CC[C@]3(C)[C@H](CC[C@@H]4[C@@]5(C)CC[C@H](OC(C)=O)[C@@](C)(COC(C)=O)[C@@H]5CC[C@]43C)[C@@H]12 | 27.2 | 5.83 | 9.78 | 9.78 | 93.7 |
| C=CCN(CC=C)C(=O)[C@]12CC[C@@H](C(=C)C)[C@@H]1[C@H]1CC[C@@H]3[C@@]4(C)CC[C@H](OC(C)=O)[C@@](C)(COC(C)=O)[C@@H]4CC[C@@]3(C)[C@]1(C)CC2 | 47.1 | 19 | 8.41 | 9.84 | > 100 |
| C=C(C)[C@@H]1CC[C@]2(C(=O)NCCCCn3nnc(-c4ccccn4)n3)CC[C@]3(C)[C@H](CC[C@@H]4[C@@]5(C)CC[C@H](O)[C@@](C)(CO)[C@@H]5CC[C@]43C)[C@@H]12 | 17.7 | 30.6 | 48.3 | 46.3 | 66.9 |
| C=C(C)[C@@H]1CC[C@]2(C(=O)NCCCCn3nnc(-c4ccccn4)n3)CC[C@]3(C)[C@H](CC[C@@H]4[C@@]5(C)CC[C@H](OC(C)=O)[C@@](C)(COC(C)=O)[C@@H]5CC[C@]43C)[C@@H]12 | 16.1 | 1.81 | 3.91 | 17.9 | 4.75 |
| C=C(CO)[C@@H]1CC[C@]2(C(=O)N3CCC[C@H]3C(=O)OC)CC[C@]3(C)[C@H](CC[C@@H]4[C@@]5(C)CC[C@H](OC(C)=O)[C@@](C)(COC(C)=O)[C@@H]5CC[C@]43C)[C@@H]12 | 32 | 11.8 | 10 | 13.1 | 69 |
| C=C(C)[C@@H]1CC[C@]2(C(=O)OCCN3CCOCC3)CC[C@]3(C)[C@H](CC[C@@H]4[C@@]5(C)CC[C@H](OC(C)=O)[C@@](C)(COC(C)=O)[C@@H]5CC[C@]43C)[C@@H]12 | 97.6 | 8.71 | 12.3 | 9.18 | 24.2 |
